{
  "source": "ChEMBL document CHEMBL5303300",
  "about": "“EUbOPEN Chemogenomics Library - Multiplex” (2023)",
  "tested_on": "HEK-293T",
  "assay": "Multiplex assay against HEK293T",
  "assay_type": "toxicity, cell-based",
  "details": "human, number of replicates 2",
  "procedure,_shortened": "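Four dyes were applied at seeding to live cells: Hoechst33342, BioTracker Green Microtubule Cytoskeleton Dye, MitoTracker Red and Annexin V Alexa Fluor 680. Imaging after compound addition used a CQ1 microscope at 37°C and 5% CO2. CellPathfinder machine-learning gating then sorted cells into Hoechst high-intensity objects or normal cells, normal cells into healthy, pyknosed or fragmented nuclei, and pyknosed cells into mitotic or apoptotic, with tubulin, mitochondrial-mass and membrane-permeability phenotypes given as per cents of healthy-nucleus cells.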",
  "key": {"[1]": {"details": "12 h, 1 µM, compound concentration 1 uM"}, "[2]": {"details": "12 h, 10 µM, compound concentration 10 uM"}, "[3]": {"details": "24 h, 1 µM, compound concentration 1 uM"}, "[4]": {"details": "24 h, 10 µM, compound concentration 10 uM"}, "[5]": {"details": "48 h, 1 µM, compound concentration 1 uM"}, "[6]": {"details": "48 h, 10 µM, compound concentration 10 uM"}},
  "note": "Where “and” joins values, the source holds several entries; their conditions need not be identical. Equal entries are not always repeated.",
  "data": [
    {"smiles": "COc1cc(C(=O)NC2CCN(C)CC2)ccc1Nc1ncc(C(F)(F)F)c(NCc2ccc(C)cc2N(C)S(C)(=O)=O)n1.O=CO.O=CO", "values": [
      {"measurement": "Population Apoptotic (%)", "setting": "[1]", "value": "57% and 71%"},
      {"measurement": "Population Fragmented Nuclei (%)", "setting": "[1]", "value": "5% and 6%"},
      {"measurement": "Population Healthy Nuclei (%)", "setting": "[1]", "value": "81% and 84%"},
      {"measurement": "Population Hoechst High Intensity Objects (%)", "setting": "[1]", "value": "13% and 16%"},
      {"measurement": "Population Membrane Permeable-Phenotype (%)", "setting": "[1]", "value": "4% and 0%"},
      {"measurement": "Population Mitochondria Different-Phenotype (%)", "setting": "[1]", "value": "50% and 59%"},
      {"measurement": "Population Mitotic Cells (%)", "setting": "[1]", "value": "42% and 28%"},
      {"measurement": "Population Normal (%)", "setting": "[1]", "value": "86% and 83%"},
      {"measurement": "Population Pyknosed Nuclei (%)", "setting": "[1]", "value": "13% and 9%"},
      {"measurement": "Population Tubulin-Different-Phenotype (%)", "setting": "[1]", "value": "89% and 95%"},
      {"measurement": "Total Cell Count", "setting": "[1]", "value": "378 and 461"},
      {"measurement": "Population Apoptotic (%)", "setting": "[2]", "value": "86% and 89%"},
      {"measurement": "Population Fragmented Nuclei (%)", "setting": "[2]", "value": "7% and 6%"},
      {"measurement": "Population Healthy Nuclei (%)", "setting": "[2]", "value": "45% and 62%"},
      {"measurement": "Population Hoechst High Intensity Objects (%)", "setting": "[2]", "value": 23, "unit": "%"},
      {"measurement": "Population Membrane Permeable-Phenotype (%)", "setting": "[2]", "value": "6% and 0%"},
      {"measurement": "Population Mitochondria Different-Phenotype (%)", "setting": "[2]", "value": "74% and 85%"},
      {"measurement": "Population Mitotic Cells (%)", "setting": "[2]", "value": "13% and 10%"},
      {"measurement": "Population Normal (%)", "setting": "[2]", "value": 76, "unit": "%"},
      {"measurement": "Population Pyknosed Nuclei (%)", "setting": "[2]", "value": "47% and 31%"},
      {"measurement": "Population Tubulin-Different-Phenotype (%)", "setting": "[2]", "value": "87% and 92%"},
      {"measurement": "Total Cell Count", "setting": "[2]", "value": "288 and 266"},
      {"measurement": "Population Apoptotic (%)", "setting": "[3]", "value": "73% and 60%"},
      {"measurement": "Population Fragmented Nuclei (%)", "setting": "[3]", "value": "9% and 10%"},
      {"measurement": "Population Healthy Nuclei (%)", "setting": "[3]", "value": "83% and 80%"},
      {"measurement": "Population Hoechst High Intensity Objects (%)", "setting": "[3]", "value": 12, "unit": "%"},
      {"measurement": "Population Membrane Permeable-Phenotype (%)", "setting": "[3]", "value": "5% and 1%"},
      {"measurement": "Population Mitochondria Different-Phenotype (%)", "setting": "[3]", "value": 17, "unit": "%"},
      {"measurement": "Population Mitotic Cells (%)", "setting": "[3]", "value": "26% and 40%"},
      {"measurement": "Population Normal (%)", "setting": "[3]", "value": 87, "unit": "%"},
      {"measurement": "Population Pyknosed Nuclei (%)", "setting": "[3]", "value": "7% and 8%"},
      {"measurement": "Population Tubulin-Different-Phenotype (%)", "setting": "[3]", "value": "70% and 79%"},
      {"measurement": "Total Cell Count", "setting": "[3]", "value": "658 and 751"},
      {"measurement": "Population Apoptotic (%)", "setting": "[4]", "value": "84% and 81%"},
      {"measurement": "Population Fragmented Nuclei (%)", "setting": "[4]", "value": "8% and 3%"},
      {"measurement": "Population Healthy Nuclei (%)", "setting": "[4]", "value": "35% and 51%"},
      {"measurement": "Population Hoechst High Intensity Objects (%)", "setting": "[4]", "value": "22% and 23%"},
      {"measurement": "Population Membrane Permeable-Phenotype (%)", "setting": "[4]", "value": "7% and 5%"},
      {"measurement": "Population Mitochondria Different-Phenotype (%)", "setting": "[4]", "value": "71% and 68%"},
      {"measurement": "Population Mitotic Cells (%)", "setting": "[4]", "value": "15% and 18%"},
      {"measurement": "Population Normal (%)", "setting": "[4]", "value": "77% and 76%"},
      {"measurement": "Population Pyknosed Nuclei (%)", "setting": "[4]", "value": "55% and 44%"},
      {"measurement": "Population Tubulin-Different-Phenotype (%)", "setting": "[4]", "value": "86% and 95%"},
      {"measurement": "Total Cell Count", "setting": "[4]", "value": "363 and 344"},
      {"measurement": "Population Apoptotic (%)", "setting": "[5]", "value": "41% and 21%"},
      {"measurement": "Population Fragmented Nuclei (%)", "setting": "[5]", "value": "15% and 16%"},
      {"measurement": "Population Healthy Nuclei (%)", "setting": "[5]", "value": "81% and 79%"},
      {"measurement": "Population Hoechst High Intensity Objects (%)", "setting": "[5]", "value": "16% and 14%"},
      {"measurement": "Population Membrane Permeable-Phenotype (%)", "setting": "[5]", "value": "1% and 3%"},
      {"measurement": "Population Mitochondria Different-Phenotype (%)", "setting": "[5]", "value": "3% and 1%"},
      {"measurement": "Population Mitotic Cells (%)", "setting": "[5]", "value": "58% and 78%"},
      {"measurement": "Population Normal (%)", "setting": "[5]", "value": "83% and 85%"},
      {"measurement": "Population Pyknosed Nuclei (%)", "setting": "[5]", "value": 3, "unit": "%"},
      {"measurement": "Population Tubulin-Different-Phenotype (%)", "setting": "[5]", "value": "51% and 37%"},
      {"measurement": "Total Cell Count", "setting": "[5]", "value": "1721 and 1697"},
      {"measurement": "Population Apoptotic (%)", "setting": "[6]", "value": "82% and 77%"},
      {"measurement": "Population Fragmented Nuclei (%)", "setting": "[6]", "value": "8% and 4%"},
      {"measurement": "Population Healthy Nuclei (%)", "setting": "[6]", "value": "22% and 25%"},
      {"measurement": "Population Hoechst High Intensity Objects (%)", "setting": "[6]", "value": "25% and 22%"},
      {"measurement": "Population Membrane Permeable-Phenotype (%)", "setting": "[6]", "value": "4% and 2%"},
      {"measurement": "Population Mitochondria Different-Phenotype (%)", "setting": "[6]", "value": "55% and 76%"},
      {"measurement": "Population Mitotic Cells (%)", "setting": "[6]", "value": "17% and 22%"},
      {"measurement": "Population Normal (%)", "setting": "[6]", "value": "74% and 77%"},
      {"measurement": "Population Pyknosed Nuclei (%)", "setting": "[6]", "value": "68% and 69%"},
      {"measurement": "Population Tubulin-Different-Phenotype (%)", "setting": "[6]", "value": "93% and 95%"},
      {"measurement": "Total Cell Count", "setting": "[6]", "value": "374 and 336"}
    ]}
  ]
}
